Results from ChEMBL document CHEMBL1156597, “Structure-activity relationship of kahalalide F synthetic analogues” (J Med Chem, 2008).

How the values were obtained:
[1] = test system: LoVo; assay: Cytotoxicity against human LoVo cells after 48 hrs by SRB assay; assay type: functional; settings: for CC50: read-out: LC50 (the source's name)
[2] = test system: A549; assay: Cytotoxicity against human A549 cells after 48 hrs by SRB assay; assay type: functional, cell-based; settings: Homo sapiens, A549, 48 h
Summary of the method: (§1)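 Cells grown in RPMI 1640 with 10% FBS and penicillin/streptomycin at 37 °C and 5% CO₂, trypsinized, then seeded at 5 × 10³/well. After 18 h drug-free attachment, samples in DMSO/EtOH/PBS (0.5:0.5:99) were added for 48 h continuous exposure. Cells were fixed with cold TCA (1 h, 4 °C) and stained with SRB (10 min). Tris-solubilized stain read at 490 nm. Triplicate wells, mean ± SD; GI₅₀ derived.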

[3] = Cytotoxicity against human IGROV cells after 48 hrs by SRB assay; assay type: functional; settings: for CC50: read-out: LC50 (the source's name); summary of the method: as §1
[4] = test system: HT-29; assay: Cytotoxicity against human HT29 cells after 48 hrs by SRB assay; assay type: functional, cell-based; settings: Homo sapiens, HT-29, 48 h; for CC50: read-out: LC50 (the source's name); summary of the method: as §1
[5] = test system: HeLa; assay: Cytotoxicity against human HeLa cells after 48 hrs by SRB assay; assay type: functional; settings: for CC50: read-out: LC50 (the source's name); summary of the method: as §1
[6] = test system: PANC-1; assay: Cytotoxicity against human PANC1 cells after 48 hrs by SRB assay; assay type: functional; settings: PANC-1, 48 h; for CC50: read-out: LC50 (the source's name); summary of the method: as §1
[7] = Cytotoxicity against human IGROV-ET cells after 48 hrs by SRB assay; assay type: functional; settings: for CC50: read-out: LC50 (the source's name); summary of the method: as §1
[8] = test system: SK-MEL-28; assay: Cytotoxicity against human SK-MEL-28 cells after 48 hrs by SRB assay; assay type: functional, cell-based; settings: Homo sapiens, SK-MEL-28, 48 h; for CC50: read-out: LC50 (the source's name); summary of the method: as §1
[9] = test system: SK-BR-3; assay: Cytotoxicity against human SKBR3 cells after 48 hrs by SRB assay; assay type: functional; settings: SK-BR-3, 48 h; for CC50: read-out: LC50 (the source's name); summary of the method: as §1
[10] = test system: DU-145; assay: Cytotoxicity against human DU145 cells after 48 hrs by SRB assay; assay type: functional, cell-based; settings: Homo sapiens, DU-145, 48 h; for CC50: read-out: LC50 (the source's name); summary of the method: as §1
[11] = Cytotoxicity against human HeLa-APL cells after 48 hrs by SRB assay; assay type: functional; summary of the method: as §1
[12] = test system: K562; assay: Cytotoxicity against human K562 cells after 48 hrs by SRB assay; assay type: functional; settings: K562, 48 h; for CC50: read-out: LC50 (the source's name); summary of the method: as §1
[13] = test system: LoVo; assay: Cytotoxicity against human doxorubicin resistant LoVo cells after 48 hrs by SRB assay; assay type: functional; settings: for CC50: read-out: LC50 (the source's name); summary of the method: as §1

SMILES	TGI [1] [nM]	CC50 [1] [nM]	LC50 [2] [nM]	GI50 [3] [nM]	GI50 ([3]; read-out: GI50) [nM]	CC50 [3] [nM]	GI50 [4] [nM]	TGI [4] [nM]	CC50 [4] [nM]	CC50 [5] [nM]	CC50 [6] [nM]	CC50 [7] [nM]	GI50 ([8]; read-out: GI50) [nM]	CC50 [8] [nM]	GI50 ([9]; read-out: GI50) [nM]	CC50 [9] [nM]	GI50 ([10]; read-out: GI50) [nM]	CC50 [10] [nM]	LC50 (concentration giving 50% net cell kill) [11] [nM]	CC50 [12] [nM]	also measured
C/C=C1\NC(=O)[C@H](Cc2ccc3ccccc3c2)NC(=O)[C@@H](C(C)C)NC(=O)[C@@H]([C@H](C)CC)NC(=O)[C@H](NC(=O)[C@H](NC(=O)[C@H](CCCN)NC(=O)[C@H]2CCCN2C(=O)[C@H](NC(=O)[C@@H](NC(=O)[C@@H](NC(=O)[C@H](NC(=O)CCCC(C)C)C(C)C)[C@@H](C)O)C(C)C)C(C)C)[C@H](C)CC)[C@H](C)OC(=O)[C@H](C(C)C)NC1=O	22.9	34.4	343	37.2	27.3	44.3	37.9	39.1	60.9	220	1370	120	135	339	21.7	32.7	50.9	224	205	1320	GI50 [2]: 194 nM; GI50 ([2]; read-out: GI50): 110 nM; GI50 [5]: 71.6 nM; TGI [5]: 94.6 nM; GI50 [6]: 606 nM; TGI [6]: 909 nM; TGI [7]: 60.4 nM; GI50 ([7]; read-out: GI50): 46.4 nM; GI50 [8]: 213 nM; GI50 [9]: 18.8 nM; GI50 [10]: 116 nM; GI50 [11]: 77.5 nM; TGI [11]: 91.7 nM; GI50 [12]: 287 nM; TGI [12]: 679 nM; GI50 [13]: 29.5 nM; TGI [13]: 29 nM; CC50 [13]: 148 nM
C/C=C1\NC(=O)[C@H](Cc2ccccc2)NC(=O)[C@@H](C(C)C)NC(=O)[C@@H]([C@H](C)CC)NC(=O)[C@H](NC(=O)[C@H](NC(=O)[C@H](CCCNC(=O)CCC2CCCCC2)NC(=O)[C@H]2CCCN2C(=O)[C@H](NC(=O)[C@@H](NC(=O)[C@@H](NC(=O)[C@H](NC(=O)CCCC(C)C)C(C)C)[C@@H](C)O)C(C)C)C(C)C)[C@H](C)CC)[C@H](C)OC(=O)[C@H](C(C)C)NC1=O	63.4	201	365	89.8	48.1	459	66.6	85	130	799	163	547	94.3	327	36.2	94.7	76.6	853	893	17.7	GI50 [1]: 39.2 nM; GI50 [2]: 196 nM; GI50 ([2]; read-out: GI50): 109 nM; GI50 [5]: 83.6 nM; TGI [5]: 175 nM; GI50 [7]: 158 nM; GI50 ([7]; read-out: GI50): 103 nM; GI50 [8]: 150 nM; GI50 [9]: 39 nM; GI50 [10]: 176 nM; GI50 [11]: 166 nM; TGI [11]: 264 nM; GI50 [13]: 93.5 nM; TGI [13]: 93.7 nM; CC50 [13]: 93.8 nM
C/C=C1\NC(=O)[C@H](Cc2ccccc2)NC(=O)[C@@H](C(C)C)NC(=O)[C@@H]([C@H](C)CC)NC(=O)[C@H](NC(=O)[C@H](NC(=O)[C@H](CCCNC(=O)CCOCCOCCNC(=O)OCC2c3ccccc3-c3ccccc32)NC(=O)[C@H]2CCCN2C(=O)[C@H](NC(=O)[C@@H](NC(=O)[C@@H](NC(=O)[C@H](NC(=O)CCCC(C)C)C(C)C)[C@@H](C)O)C(C)C)C(C)C)[C@H](C)CC)[C@H](C)OC(=O)[C@H](C(C)C)NC1=O	61.7	43.2	32	79.9	36.1	404	85.3	117	263	767	141	216	68.4	10.3	39.6	392	16.4	557	528	15.4	GI50 [1]: 44.3 nM; GI50 [5]: 56.4 nM; TGI [5]: 119 nM; GI50 [8]: 840 nM; GI50 [9]: 53.4 nM; TGI [10]: 15.7 nM; GI50 [11]: 53.8 nM; TGI [11]: 89.7 nM; GI50 [13]: 199 nM; TGI [13]: 179 nM; CC50 [13]: 238 nM
C/C=C1\NC(=O)[C@H](Cc2ccccc2)NC(=O)[C@@H](C(C)C)NC(=O)[C@@H]([C@H](C)CC)NC(=O)[C@H](NC(=O)[C@H](NC(=O)[C@H](CCCNC(=O)C[C@](OC)(c2ccccc2)C(F)(F)F)NC(=O)[C@H]2CCCN2C(=O)[C@H](NC(=O)[C@@H](NC(=O)[C@@H](NC(=O)[C@H](NC(=O)CCCC(C)C)C(C)C)[C@@H](C)O)C(C)C)C(C)C)[C@H](C)CC)[C@H](C)OC(=O)[C@H](C(C)C)NC1=O	91.4	90.9	1010	313	245	442	148	147	311	842	1550	479	1040	1040	91.8	158	886	812	850	1690	GI50 [1]: 92.7 nM; TGI [2]: 1010 nM; GI50 ([2]; read-out: GI50): 1010 nM; GI50 [5]: 537 nM; TGI [5]: 842 nM; GI50 [6]: 1550 nM; TGI [6]: 1550 nM; GI50 [7]: 397 nM; GI50 ([7]; read-out: GI50): 344 nM; TGI [8]: 1040 nM; GI50 [9]: 95.8 nM; GI50 [10]: 812 nM; GI50 [11]: 554 nM; TGI [11]: 615 nM; GI50 [12]: 1110 nM; TGI [12]: 1690 nM; CC50 [13]: 119 nM
C/C=C1\NC(=O)[C@H](Cc2ccc(Cl)cc2)NC(=O)[C@@H](C(C)C)NC(=O)[C@@H]([C@H](C)CC)NC(=O)[C@H](NC(=O)[C@H](NC(=O)[C@H](CCCN)NC(=O)[C@H]2CCCN2C(=O)[C@H](NC(=O)[C@@H](NC(=O)[C@@H](NC(=O)[C@H](NC(=O)CCCC(C)C)C(C)C)[C@@H](C)O)C(C)C)C(C)C)[C@H](C)CC)[C@H](C)OC(=O)[C@H](C(C)C)NC1=O	55	83.8	934	62.9	46.3	112	36.5	73.5	143	362	1700	175	214	931	39.7	206	112	388	286	1690	GI50 [1]: 21.6 nM; GI50 [2]: 473 nM; GI50 ([2]; read-out: GI50): 227 nM; GI50 [5]: 193 nM; TGI [5]: 184 nM; GI50 [6]: 1140 nM; TGI [6]: 1700 nM; GI50 [7]: 122 nM; GI50 ([7]; read-out: GI50): 86.2 nM; GI50 [8]: 393 nM; GI50 [9]: 38.6 nM; GI50 [10]: 189 nM; GI50 [11]: 215 nM; TGI [11]: 186 nM; GI50 [12]: 696 nM; TGI [12]: 1090 nM; GI50 [13]: 57.1 nM; TGI [13]: 44.9 nM; CC50 [13]: 340 nM
C/C=C1\NC(=O)[C@H](Cc2ccccc2)NC(=O)[C@@H](C(C)C)NC(=O)[C@@H]([C@H](C)CC)NC(=O)[C@H](NC(=O)[C@H](NC(=O)[C@H](CCCN)NC(=O)[C@H]2CCCN2C(=O)[C@H](NC(=O)[C@@H](NC(=O)[C@H](CCC(N)=O)NC(=O)[C@H](NC(=O)CCCC(C)C)C(C)C)C(C)C)C(C)C)[C@H](C)CC)[C@H](C)OC(=O)[C@H](C(C)C)NC1=O	325	357	1140	406	357	456	448	455	436	946	1740	561	1170	1170	151	300	913	913	955	1900	GI50 [1]: 258 nM; TGI [2]: 1140 nM; GI50 ([2]; read-out: GI50): 1140 nM; GI50 [6]: 1740 nM; TGI [6]: 1740 nM; GI50 [7]: 575 nM; GI50 ([7]; read-out: GI50): 477 nM; TGI [8]: 1170 nM; TGI [9]: 173 nM; GI50 [10]: 913 nM; GI50 [12]: 1900 nM; TGI [12]: 1900 nM; CC50 [13]: 348 nM
